Calls of active or inactive are those of the source. The rule behind the calls is not given here.
Experiments:
NCI-H69 [1] = assay: Antitumor activity against human NCI-H69 cells xenografted in CrTac:NCr-Foxn1nu mouse assessed as tumor regression at 2 mg/kg, iv measured up to 40 days; format: functional
Outline: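 Female athymic nude mice were implanted subcutaneously in the right flank with 2.5 × 10^6 NCI-H69 cells (RPMI 1640/10% FBS culture) in media:Matrigel (1:1). At 150-250 mm3, mice were randomized into groups of 10. Compound in 10% propylene glycol in 5 mM citrate buffer (pH=4) was given by tail-vein i.v. injection on indicated days. Tumor volume was measured by calipers as (w2 × l)/2, reported as mean ± SEM.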

[2] = Clearance in Beagle dog at 0.1 mg/kg, iv; format: ADME, organism-based, Canis lupus familiaris; conditions: in vivo
[3] = AUC (0 to 6 hrs) in Beagle dog at 0.1 mg/kg, iv; format: ADME, organism-based, Canis lupus familiaris; design: dose 0.1 mg/kg, time < 6 hr, route intravenous; conditions: in vivo
[4] = Cmax in Beagle dog at 0.1 mg/kg, iv; format: ADME, organism-based, Canis lupus familiaris; design: dose 0.1 mg/kg, route intravenous; conditions: in vivo
NCI-H524 [5] = assay: Cytotoxicity in human NCI-H524 cells pre-incubated for 2 hrs in presence of 100 uM octreotide followed by compound wash out and subsequently incubated for 70 hrs by Cell Titer Glo assay; format: functional, cell-based
Outline: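 Octreotide receptor-blockade variant: NCI-H524 cells (5,000/well) were pretreated with octreotide acetate for 30 min, then given compound for 2 h in a ten-point three-fold series.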

NCI-H524 [6] = assay: Cytotoxicity in human NCI-H524 cells pre-incubated for 2 hrs followed by compound wash out and subsequently incubated for 70 hrs by Cell Titer Glo assay; format: functional, cell-based
Outline: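 Cells were then spun, washed with fresh medium, resuspended and grown a further 70 h. Proliferation was read by CellTiter-Glo luminescence, and % inhibition calculated relative to vehicle. IC50 came from a four-parameter nonlinear fit.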

[7] = Toxicity in CrTac:NCr-Foxn1nu mouse xenografted with human NCI-H69 cells assessed as body weight loss at 2 mg/kg, iv measured up to 40 days; format: organism-based; conditions: in vivo, 960 h
[8] = Half life in Beagle dog at 0.1 mg/kg, iv; format: ADME, organism-based, Canis lupus familiaris; conditions: in vivo
[9] = Half life of the compound in phosphate buffer at 1 mM in presence of GSH by LC-MS/MS analysis; format: physicochemical; conditions: phosphate buffer with GSH
Outline: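 Conjugate, added from a 1 mM methanol stock, was incubated in 5 mM GSH at 37 °C. Aliquots taken from 30 min to 6 h were quenched into N-ethyl maleimide in 1% ethanol, and remaining parent conjugate was measured by LC-MS/MS.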

[10] = biological target: T1, Somatostatin receptor type 2 (Homo sapiens, UniProt P30874); assay: Displacement of [125I]somatostatin from human SSTR2 expressed in CHO-K1 cell membranes after 240 mins
Outline: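 Membranes from CHO-K1 cells stably expressing human SSTR2, prepared in modified HEPES pH 7.4. Nonspecific binding was defined with 1 µM somatostatin. Bound ligand was measured by filtration, 3 washes and counting. Six test concentrations were run, top 10 nM, in five-fold dilutions.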

[11] = biological target: T2, Somatostatin receptor type 5 (Homo sapiens, UniProt P35346); assay: Antagonist activity at SSTR5 (unknown origin) assessed as effect on agonist-induced calcium flux incubated for 180 secs by FLIPR assay; format: functional
[12] = biological target: T1, Somatostatin receptor type 2; assay: Agonist activity at SSTR2 (unknown origin) assessed as effect on calcium flux incubated for 180 secs by FLIPR assay; format: functional
[13] = biological target: Somatostatin receptor type 3 (Homo sapiens, UniProt P32745); assay: Displacement of [125I]somatostatin from human SSTR3 expressed in CHO-K1 cell membranes after 120 mins
[14] = biological target: Somatostatin receptor type 1 (Homo sapiens, UniProt P30872); assay: Displacement of [125I]somatostatin from human SSTR1 expressed in CHO-K1 cell membranes after 120 mins
[15] = Apparent permeability from apical to basolateral side in human Caco2 cells; format: ADME, cell-based; conditions: Caco-2
[16] = biological target: T2, Somatostatin receptor type 5; assay: Agonist activity at SSTR5 (unknown origin) assessed as effect on calcium flux incubated for 180 secs by FLIPR assay; format: functional
[17] = Drug uptake in tumor of CrTac:NCr-Foxn1nu mouse xenografted with human NCI-H69 cells assessed as DM1 level at 1 mg/kg, iv measured after 24 hrs by LC-MS/MS analysis relative to DM1 alone; format: ADME, organism-based, Neoplasm; conditions: in vivo
Outline: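 NCI-H69 subcutaneous tumors of 250-600 mm3 in nude mice, groups of 3, dosed i.v. Free DM1 was given in 10% propylene glycol/WFI, conjugates in 10% propylene glycol/5 mM citrate pH 4. Tumors were excised at 24 h and homogenized 1:4 (w/v) in 0.1 M ammonium bicarbonate pH 8.0. Homogenate was reduced with TCEP in acetonitrile (15 min, 37 °C), capped with 0.2 M NEM (15 min, 37 °C), and DM1-NEM quantified by LC-MS/MS against standards in blank tumor homogenate. Values were normalized to DM1 dose.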

[18] = biological target: T1, Somatostatin receptor type 2; assay: Antagonist activity at SSTR2 (unknown origin) assessed as effect on agonist-induced calcium flux incubated for 180 secs by FLIPR assay; format: functional
[19] = biological target: Somatostatin receptor type 4 (Homo sapiens, UniProt P31391); assay: Displacement of [125I]somatostatin from human SSTR4 expressed in CHO-K1 cell membranes after 120 mins
[20] = biological target: T2, Somatostatin receptor type 5; assay: Displacement of [125I]somatostatin from human SSTR5 expressed in CHO-K1 cell membranes after 120 mins
[21] = biological target: T1, Somatostatin receptor type 2; assay: Binding affinity to human SSTR2 expressed in CHO-K1 cells assessed as induction of SSTR2 internalization after 4 hrs by chemiluminescent assay; format: cell-based
NCI-H69 [22] = assay: Antitumor activity against human NCI-H69 cells xenografted in CrTac:NCr-Foxn1nu mouse assessed as tumor regression at 1.3 mg/kg, iv measured up to 40 days; format: functional, organism-based
Outline: (§1)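 Female athymic nude mice were implanted subcutaneously in the right flank with 2.5 × 10^6 NCI-H69 cells in medium/Matrigel 1:1. At 150-250 mm3, animals were randomized into groups of 10. Dosing was by tail-vein injection in 10% propylene glycol in 5 mM citrate pH 4 on the indicated days. Caliper volumes were calculated as (w2 × l)/2 and reported as mean ± SEM.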

IMR-32 = assay: Antitumor activity against human IMR32 cells xenografted in CrTac:NCr-Foxn1nu mouse assessed as tumor regression at […], iv measured up to 20 days; format: functional
[23] = Antitumor activity against human HCC33 cells xenografted in CrTac:NCr-Foxn1nu mouse assessed as tumor regression at 1 mg/kg, iv measured up to 16 days; format: functional
Outline: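 Female athymic nude mice received subcutaneous right-flank implants in media:Matrigel (1:1): 2.5 × 10^6 HCC-33 cells (RPMI 1640/10% FBS) or 1 x 10^7 IMR-32 cells (EMEM/10% FBS). At 150-250 mm3, mice were randomized into groups of 10. Dosing was tail-vein i.v. on indicated days in 0.1% Solutol HS 15/5% mannitol/WFI. Caliper volume was (w2 × l)/2, reported as group mean ± SEM.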

NCI-H69 [24] = assay: Antitumor activity against human NCI-H69 cells xenografted in CrTac:NCr-Foxn1nu mouse assessed as tumor regression at 0.7 mg/kg, iv measured up to 20 days; format: functional, organism-based; outline: as §1

T2 sequence (P35346 whole entry): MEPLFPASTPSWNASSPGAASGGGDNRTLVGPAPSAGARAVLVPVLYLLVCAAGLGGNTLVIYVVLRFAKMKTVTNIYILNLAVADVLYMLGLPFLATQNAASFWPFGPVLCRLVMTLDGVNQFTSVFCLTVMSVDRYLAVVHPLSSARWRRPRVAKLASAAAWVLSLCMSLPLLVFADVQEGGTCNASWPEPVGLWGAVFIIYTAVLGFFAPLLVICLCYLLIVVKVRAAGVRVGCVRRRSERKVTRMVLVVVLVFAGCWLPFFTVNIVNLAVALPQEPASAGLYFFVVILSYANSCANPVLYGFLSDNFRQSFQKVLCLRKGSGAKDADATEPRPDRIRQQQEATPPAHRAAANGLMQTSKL
T1 sequence (P30874 whole entry): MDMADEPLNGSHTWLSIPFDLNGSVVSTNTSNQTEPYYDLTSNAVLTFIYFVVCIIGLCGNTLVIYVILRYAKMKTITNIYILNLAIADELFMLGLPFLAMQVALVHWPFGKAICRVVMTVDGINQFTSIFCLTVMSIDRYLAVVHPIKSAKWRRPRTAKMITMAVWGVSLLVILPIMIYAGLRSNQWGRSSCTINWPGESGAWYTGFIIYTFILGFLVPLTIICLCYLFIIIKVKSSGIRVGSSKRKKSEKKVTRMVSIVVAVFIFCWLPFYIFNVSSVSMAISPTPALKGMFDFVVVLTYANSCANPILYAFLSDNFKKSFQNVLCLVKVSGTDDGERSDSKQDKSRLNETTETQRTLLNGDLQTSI
Somatostatin receptor type 1, sequence (P30872 whole entry): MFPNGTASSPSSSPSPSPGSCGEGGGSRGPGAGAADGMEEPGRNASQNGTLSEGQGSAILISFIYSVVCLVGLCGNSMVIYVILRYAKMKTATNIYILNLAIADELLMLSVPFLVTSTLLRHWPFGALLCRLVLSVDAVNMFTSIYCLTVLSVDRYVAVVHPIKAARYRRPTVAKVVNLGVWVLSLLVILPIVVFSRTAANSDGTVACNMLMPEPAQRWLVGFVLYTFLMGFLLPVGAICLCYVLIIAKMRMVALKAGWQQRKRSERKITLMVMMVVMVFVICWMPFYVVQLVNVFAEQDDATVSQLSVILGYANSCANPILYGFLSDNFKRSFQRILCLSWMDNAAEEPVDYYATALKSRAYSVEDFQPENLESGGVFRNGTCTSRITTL
Somatostatin receptor type 4, sequence (P31391 whole entry): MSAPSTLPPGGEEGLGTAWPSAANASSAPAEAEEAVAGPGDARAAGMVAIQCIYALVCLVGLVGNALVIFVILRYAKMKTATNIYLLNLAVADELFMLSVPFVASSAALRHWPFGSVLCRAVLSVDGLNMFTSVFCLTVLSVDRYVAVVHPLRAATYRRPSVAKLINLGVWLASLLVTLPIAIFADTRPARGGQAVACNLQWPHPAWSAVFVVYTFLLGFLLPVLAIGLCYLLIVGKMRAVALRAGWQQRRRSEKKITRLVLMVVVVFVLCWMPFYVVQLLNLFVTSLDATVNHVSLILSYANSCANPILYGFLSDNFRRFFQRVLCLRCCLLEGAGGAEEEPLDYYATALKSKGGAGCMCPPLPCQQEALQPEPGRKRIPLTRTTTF
Somatostatin receptor type 3, sequence (P32745 whole entry): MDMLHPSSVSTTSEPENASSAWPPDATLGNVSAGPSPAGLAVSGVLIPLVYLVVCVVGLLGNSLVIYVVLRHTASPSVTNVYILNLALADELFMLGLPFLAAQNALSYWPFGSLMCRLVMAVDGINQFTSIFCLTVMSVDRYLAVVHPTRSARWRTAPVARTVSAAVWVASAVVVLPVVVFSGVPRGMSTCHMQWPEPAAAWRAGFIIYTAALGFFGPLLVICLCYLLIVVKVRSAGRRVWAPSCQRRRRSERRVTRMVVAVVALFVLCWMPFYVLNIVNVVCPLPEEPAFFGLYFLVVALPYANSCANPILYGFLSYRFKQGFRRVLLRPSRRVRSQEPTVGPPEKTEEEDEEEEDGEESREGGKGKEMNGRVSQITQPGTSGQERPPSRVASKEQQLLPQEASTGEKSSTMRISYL

| SMILES | Activity (NCI-H69 [1]) [%] | clearance [2] [mL/min/kg] | AUC(0-t) at 6 h [3] [µM·h] | Cmax [4] [nM] | IC50 (NCI-H524 [5]) [nM] | IC50 (NCI-H524 [6]) [nM] | Activity [7] | half-life [8] [h] | half-life at 1000 µM [9] [h] | Ki [10] [nM] | Drug uptake [17] | EC50 [21] [nM] | other results |
| --- | --- | --- | --- | --- | --- | --- | --- | --- | --- | --- | --- | --- | --- |
| COc1cc2cc(c1Cl)N(C)C(=O)C[C@H](OC(=O)[C@H](C)N(C)C(=O)CCSSC(C)(C)[C@H](NC(=O)[C@@H]1CSSC[C@H](NC(=O)[C@H](N)Cc3ccccc3)C(=O)N[C@@H](Cc3ccc(O)cc3)C(=O)N[C@H](Cc3c[nH]c4ccccc34)C(=O)N[C@@H](CCCCN)C(=O)N[C@@H]([C@@H](C)O)C(=O)N1)C(N)=O)[C@@]1(C)O[C@H]1[C@H](C)[C@@H]1C[C@@](O)(NC(=O)O1)[C@H](OC)/C=C/C=C(\C)C2 | 100 | 1.09 | 0.769 | 867 | 1040 | 8 | Non-Toxic | 1.38 | 0.947 | 0.015 |  |  |  |
| COc1cc2cc(c1Cl)N(C)C(=O)C[C@H](OC(=O)[C@H](C)N(C)C(=O)CCSSC[C@H](NC(=O)[C@@H]1CSSC[C@H](NC(=O)[C@H](N)Cc3ccccc3)C(=O)N[C@@H](Cc3ccc(O)cc3)C(=O)N[C@H](Cc3c[nH]c4ccccc34)C(=O)N[C@@H](CCCCN)C(=O)N[C@@H]([C@@H](C)O)C(=O)N1)C(N)=O)[C@@]1(C)O[C@H]1[C@H](C)[C@@H]1C[C@@](O)(NC(=O)O1)[C@H](OC)/C=C/C=C(\C)C2 | 100 | 1.66 | 0.47 | 708 | 910 | 10 | Non-Toxic | 2.33 | 0.167 | 0.022 | Active | 1 | Activity [11]: Active; Activity [12]: Active; Kd [13]: 19.8 nM; Kd [14]: 310 nM; Papp A→B [15]: 0.018 ×10⁻⁶ cm/s; Activity [16]: Active; Activity [18]: Active; Kd [19]: 5480 nM; Kd [20]: 9.6 nM; Activity (NCI-H69 [22]): Active; Activity (IMR-32): 100%; Activity [23]: 100% |
| COc1cc2cc(c1Cl)N(C)C(=O)C[C@H](OC(=O)[C@H](C)N(C)C(=O)CCSSC[C@H](NC(=O)[C@@H]1CSSC[C@H](NC(=O)[C@H](N)Cc3ccccc3)C(=O)N[C@@H](Cc3ccc(O)cc3)C(=O)N[C@H](Cc3c[nH]c4ccccc34)C(=O)N[C@@H](CCCCNC(=O)NCCCCCCN)C(=O)N[C@@H]([C@@H](C)O)C(=O)N1)C(N)=O)[C@@]1(C)O[C@H]1[C@H](C)[C@@H]1C[C@@](O)(NC(=O)O1)[C@H](OC)/C=C/C=C(\C)C2 |  |  |  |  | 644 | 581 |  |  |  | 3350 |  |  | Activity (NCI-H69 [24]): inactive |
| COc1cc2cc(c1Cl)N(C)C(=O)C[C@H](OC(=O)[C@H](C)N(C)C(=O)CCSSCCCN[C@H](Cc1ccccc1)C(=O)N[C@H]1CSSC[C@@H](C(=O)N[C@H](CO)[C@@H](C)O)NC(=O)[C@H]([C@@H](C)O)NC(=O)[C@H](CCCCN)NC(=O)[C@@H](Cc3c[nH]c4ccccc34)NC(=O)[C@H](Cc3ccccc3)NC1=O)[C@@]1(C)O[C@H]1[C@H](C)[C@@H]1C[C@@](O)(NC(=O)O1)[C@H](OC)/C=C/C=C(\C)C2 |  |  |  |  | 221 | 30 |  |  |  | 0.12 | Active |  |  |
| CO[C@H]1C(=O)[C@]2(C)[C@@H](OC)C[C@H]3OC[C@@]3(OC(C)=O)[C@H]2[C@H](OC(=O)c2ccccc2)[C@]2(O)C[C@H](OC(=O)[C@H](OC(=O)OCCSSC[C@H](NC(=O)[C@@H]3CSSC[C@H](NC(=O)[C@H](N)Cc4ccccc4)C(=O)N[C@@H](Cc4ccc(O)cc4)C(=O)N[C@H](Cc4c[nH]c5ccccc45)C(=O)N[C@@H](CCCCN)C(=O)N[C@@H]([C@@H](C)O)C(=O)N3)C(N)=O)[C@@H](NC(=O)OC(C)(C)C)c3ccccc3)C(C)=C1C2(C)C |  |  |  |  | 14 | 7 |  |  |  | 0.97 |  | 11 |  |
